Data on 7 molecules can be found in ChEMBL document CHEMBL4138228, “Substituted carbamothioic amine-1-carbothioic thioanhydrides as novel trichomonicidal fungicides: Design, synthesis, and biology” (Eur J Med Chem, 2018).

The structures appear in SMILES notation. Values after ≈ are worked out from the molar mass of the structure shown.

The test system of data set [1] is Nakaseomyces glabratus. As to the kind of experiment: Antifungal activity against Candida glabrata ATCC 2001 after 48 hrs by broth microdilution method. The class given is functional. The note with it: ATCC 2001, 48 h. Put shortly:
(§1)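 Broth microdilution per NCCLS guidelines in MOPS-buffered RPMI 1640; starting inoculum 1-5 x 10^3 CFU/mL; plates incubated at 35 °C; MIC recorded after 48 h; fluconazole as reference; experiments repeated three times.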
In general terms: Dilution methods test growth across graded concentrations, often in twofold steps.

The test system of data set [2] is Candida albicans. As to the kind of experiment: Antifungal activity against Candida albicans ATCC 66027 after 48 hrs by broth microdilution method. The class given is functional. The note with it: ATCC 66027, 48 h. Put shortly: as §1
The subject of data set [3] is Candida albicans. As to the kind of experiment: Antifungal activity against Candida albicans ATCC 14053 after 48 hrs by broth microdilution method. The class given is functional. As to conditions: ATCC 14053, 48 h. Put shortly: as §1
Data set [4] has as its system Candida albicans. As to the kind of experiment: Antifungal activity against Candida albicans ATCC 10231 after 48 hrs by broth microdilution method. The class given is functional. The note with it: ATCC 10231, 48 h. Put shortly:
as §1

Data set [5] deals with Candida albicans. As to the kind of experiment: Antifungal activity against Candida albicans patient isolate after 48 hrs by broth microdilution method. The class given is functional. Put shortly: as §1
For data set [6], the system named is Trichophyton mentagrophytes. As to the kind of experiment: Antifungal activity against Trichophyton mentagrophytes after 48 hrs by broth microdilution method. The class given is functional. Put shortly: as §1
Data set [7] concerns Sporothrix schenckii. As to the kind of experiment: Antifungal activity against Sporothrix schenckii after 48 hrs by broth microdilution method. In kind it is functional. Put shortly: as §1
The test system of data set [8] is Cryptococcus neoformans. As to the kind of experiment: Antifungal activity against Cryptococcus neoformans after 48 hrs by broth microdilution method. The class given is functional. Put shortly:
as §1

The nature of data set [9]: Selectivity index, ratio of IC50 for human HeLa cells to MIC for metronidazole-susceptible Trichomonas vaginalis. The class given is toxicity. The note with it: read-out: Selectivity Index.
Data set [10] is described as follows: Selectivity index, ratio of IC50 for human HeLa cells to MIC for metronidazole-resistant Trichomonas vaginalis CDC085 ATCC 50143. In kind it is toxicity. As to conditions: read-out: Selectivity Index.
Data set [11] relates to HeLa. As to the kind of experiment: Cytotoxicity against human HeLa cells after 24 hrs by MTT assay. The class given is cell-based.
Data set [12] concerns Trichomonas vaginalis. As to the kind of experiment: Antitrichomonas activity against metronidazole-resistant Trichomonas vaginalis CDC085 ATCC 50143 assessed as decrease in cell viability after 48 hrs by trypan blue exclusion method. The class given is functional. The note with it: CDC085 ATCC 50143, 48 h.
For data set [13], the system named is Trichomonas vaginalis. As to the kind of experiment: Antitrichomonas activity against metronidazole-susceptible Trichomonas vaginalis assessed as decrease in cell viability after 48 hrs by trypan blue exclusion method. The class given is functional.
Data set [14] relates to Trichomonas vaginalis. As to the kind of experiment: Potency index, ratio of metronidazole MIC to test compound MIC for metronidazole-resistant Trichomonas vaginalis CDC085 ATCC 50143. In kind it is functional.
The subject of data set [15] is Candida albicans. As to the kind of experiment: Antifungal activity against Candida albicans MTCC 183 after 48 hrs by broth microdilution method. The class given is functional. As to conditions: MTCC 183, 48 h. Put shortly:
as §1

Data set [16] has as its system Candida parapsilosis. As to the kind of experiment: Antifungal activity against Candida parapsilosis ATCC 22019 after 48 hrs by broth microdilution method. The note with it: Lodderomyces parapsilosis, ATCC 22019, 48 h. In kind it is functional. Put shortly: as §1

For `CCSC(=S)N1CCN(C(=S)SC(=S)N(C)C)CC1`, the MIC (commonly the smallest concentration in the dilution series that meets the test's criterion for growth inhibition) was greater than 141 µM in data set [1]; 70.5 µM (≈ 24.9 µg/mL) in data set [2]; 141 µM (≈ 49.9 µg/mL) in data set [3]; 141 µM (≈ 49.9 µg/mL) in data set [4]; 17.6 µM (≈ 6.23 µg/mL) in data set [5]; 35.2 µM (≈ 12.5 µg/mL) in data set [6]. In addition, the MIC was found to be 35.2 µM (≈ 12.5 µg/mL) in [7]; 141 µM (≈ 49.9 µg/mL) in [8]; 282 µM (≈ 99.9 µg/mL) in data set [12]; 141 µM (≈ 49.9 µg/mL) in data set [13]; 70.5 µM (≈ 24.9 µg/mL) in data set [15]; 8.81 µM (≈ 3.12 µg/mL) in data set [16]. The selectivity ratio was found to be 31 in [9] and 15 in data set [10]. Further, the IC50 – broadly, the concentration needed to halve the response being measured – in data set [11] was determined as 4480 µM. Besides, the Ratio in [14] is recorded as 1.3 - 11.2.
With `COc1ccccc1N1CCN(C(=S)SC(=S)N(C)C)CC1`, the minimal inhibitory concentration (MIC) is greater than 140 µM in data set [1]; 70.2 µM (≈ 25 µg/mL) in [2]; greater than 140 µM in [3]; greater than 140 µM in data set [4]; greater than 140 µM in [5]; 140 µM (≈ 49.9 µg/mL) in data set [6]. For the same molecule, the MIC in [7] was 140 µM (≈ 49.9 µg/mL); in data set [8], greater than 140 µM; in data set [12], 702 µM (≈ 250 µg/mL); in data set [13] it was 281 µM (≈ 99.9 µg/mL); in [15] it was 140 µM (≈ 49.9 µg/mL); in [16], 70.2 µM (≈ 25 µg/mL). In addition, the figures for the selectivity ratio in [9] and in [10] were 15 and 6, respectively. The molecule also yielded a concentration for half-maximal inhibition (IC50) in data set [11] of 4330 µM. For the same molecule, in data set [14], the Ratio is reported as 1.3 - 9.5.
For `CN1CCN(C(=S)SC(=S)N(C)C)CC1`, the minimal inhibitory concentration (MIC) in [1] was 190 µM (≈ 50.1 µg/mL); in [2] it was 47.5 µM (≈ 12.5 µg/mL); in data set [3], 95 µM (≈ 25 µg/mL); in data set [4] it was 190 µM (≈ 50.1 µg/mL); in [5] it was 95 µM (≈ 25 µg/mL); in [6], 95 µM (≈ 25 µg/mL). The MIC turned out to be 95 µM (≈ 25 µg/mL) in data set [7]; 190 µM (≈ 50.1 µg/mL) in data set [8]; 95 µM (≈ 25 µg/mL) in [12]; 47.5 µM (≈ 12.5 µg/mL) in [13]; 95 µM (≈ 25 µg/mL) in data set [15]; 190 µM (≈ 50.1 µg/mL) in data set [16]. Moreover, the selectivity ratio in data set [9] turned out to be 26; in data set [10] it was 12. In [11], this molecule had an IC50 of 1220 µM. Moreover, in [14], the Ratio is 1.3 - 9.5.
`CN(C)C(=S)SC(=S)N1CCN(c2cccc(Cl)c2)CC1`: the minimum inhibitory concentration (MIC) is greater than 139 µM in [1]; greater than 139 µM in data set [2]; greater than 139 µM in data set [3]; greater than 139 µM in data set [4]; 34.7 µM (≈ 12.5 µg/mL) in data set [5]; 34.7 µM (≈ 12.5 µg/mL) in data set [6]. Also, the minimal inhibitory concentration (MIC) in data set [7] is 34.7 µM (≈ 12.5 µg/mL); in data set [8] it was 139 µM (≈ 49.9 µg/mL); in data set [12], 278 µM (≈ 100 µg/mL); in data set [13], 139 µM (≈ 50 µg/mL); in data set [15], 69.3 µM (≈ 25 µg/mL); in data set [16] it was 8.66 µM (≈ 3.12 µg/mL). Moreover, the selectivity ratio in [9] came to 36; in data set [10], 18. For the same molecule, in data set [11], the IC50 is greater than 5000 µM. In addition, the Ratio in data set [14] was 1.3 - 9.5.
As for `CC1CCCN(C(=S)SC(=S)N(C)C)C1` (configuration not stated), the MIC in data set [1] came out at 95.4 µM (≈ 25 µg/mL); in data set [2], 47.7 µM (≈ 12.5 µg/mL); in [3] it was 95.4 µM (≈ 25 µg/mL); in [4] it was 95.4 µM (≈ 25 µg/mL); in data set [5] it was 23.9 µM (≈ 6.26 µg/mL); in data set [6], 23.9 µM (≈ 6.26 µg/mL). In addition, the minimum inhibitory concentration (MIC) was found to be 23.9 µM (≈ 6.26 µg/mL) in [7]; 47.7 µM (≈ 12.5 µg/mL) in [8]; 95.4 µM (≈ 25 µg/mL) in data set [12]; 47.7 µM (≈ 12.5 µg/mL) in [13]; 47.7 µM (≈ 12.5 µg/mL) in data set [15]; 23.9 µM (≈ 6.26 µg/mL) in [16]. In addition, the figures for the selectivity ratio in data set [9] and in [10] were 60 and 30, respectively. Besides, in data set [11], it took 2900 µM to reach half-maximal inhibition (IC50). Moreover, the Ratio in [14] is 1.5 - 3.8.
Turning to `CN(C)C(=S)SC(=S)N1CCN(c2cccc(Cl)c2Cl)CC1`, the MIC in data set [1] is greater than 127 µM; in data set [2], greater than 127 µM; in data set [3], greater than 127 µM; in data set [4], greater than 127 µM; in data set [5] it was 31.7 µM (≈ 12.5 µg/mL); in [6], 15.9 µM (≈ 6.26 µg/mL). Also, the MIC in data set [7] was 15.9 µM (≈ 6.26 µg/mL); in data set [8] it was 127 µM (≈ 50.1 µg/mL); in data set [12], 127 µM (≈ 50.1 µg/mL); in data set [13], 63.5 µM (≈ 25 µg/mL); in data set [15], 63.5 µM (≈ 25 µg/mL); in data set [16], 31.7 µM (≈ 12.5 µg/mL). Besides, the selectivity ratio stood at 25 in data set [9] and 12 in [10]. Also, in data set [11], the IC50 came out at 1590 µM. Moreover, in data set [14], the Ratio was 1.3 - 9.5.
Turning to `CCN(C)C(=S)SC(=S)N(C)C`, the MIC in data set [1] came out at 113 µM (≈ 25 µg/mL); in data set [2], 28.1 µM (≈ 6.26 µg/mL); in [3], 113 µM (≈ 25 µg/mL); in data set [4] it was 113 µM (≈ 25 µg/mL); in data set [5], 113 µM (≈ 25 µg/mL); in [6], 56.3 µM (≈ 12.5 µg/mL). The MIC in data set [7] stood at 56.3 µM (≈ 12.5 µg/mL); in data set [8], 225 µM (≈ 50.1 µg/mL); in data set [12], 225 µM (≈ 50.1 µg/mL); in [13] it was 113 µM (≈ 25 µg/mL); in data set [15] it was 56.3 µM (≈ 12.5 µg/mL); in data set [16], 113 µM (≈ 25 µg/mL). Also, the values for the selectivity ratio in [9] and in [10] were 18 and 9, respectively. The molecule further came in with an IC50 in data set [11] of 2070 µM. Besides, the Ratio in data set [14] is reported as 1.5 - 3.8.
